Data as given in PMC8646148 (Bioorganic chemistry, 2021).

How the values were obtained:
[1] = biological target: T1, PXR (Homo sapiens, UniProt O75469); assay: PXR reporter gene assay in LS180 cells transfected with pSG5-hPXR and p3A4-luc; format: cell-based; conditions: for PXR antagonist effect: antagonist mode, in the presence of RIF 10 μM, 24 h
T1 sequence (O75469 1-434): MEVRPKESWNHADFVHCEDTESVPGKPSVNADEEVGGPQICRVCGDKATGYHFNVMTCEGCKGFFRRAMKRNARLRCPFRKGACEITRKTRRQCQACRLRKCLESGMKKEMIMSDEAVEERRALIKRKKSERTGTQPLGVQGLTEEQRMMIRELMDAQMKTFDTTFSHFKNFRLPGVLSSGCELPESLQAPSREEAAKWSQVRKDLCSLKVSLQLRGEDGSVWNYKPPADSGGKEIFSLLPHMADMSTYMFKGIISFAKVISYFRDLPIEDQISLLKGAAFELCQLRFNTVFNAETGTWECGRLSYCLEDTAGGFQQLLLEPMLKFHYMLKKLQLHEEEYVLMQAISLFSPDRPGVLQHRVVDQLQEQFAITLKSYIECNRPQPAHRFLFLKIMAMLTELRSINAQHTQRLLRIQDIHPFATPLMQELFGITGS
Outline: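 LS180 cells were lipofected transiently with pSG5-hPXR and p3A4-luc, then treated 24 h with test compound at up to 50 μM in DMSO 0.1% v/v. Agonist mode had no rifampicin; antagonist mode had RIF 10 μM. Luciferase was read after lysis. Antagonist data are % of the 10 μM RIF maximum. Four technical replicates, three consecutive passages.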

[2] = biological target: T2, AhR (Homo sapiens, UniProt P35869); assay: AhR reporter gene assay in stably transfected AZ-AHR cells; format: cell-based; conditions: 24 h; for Inhibition of TCDD-inducible luciferase activity: antagonist mode, TCDD 5 nM, attributed to cytotoxicity; for AhR agonistic activity: agonist mode, AZ-AHR cells
T2 sequence (P35869 11-848): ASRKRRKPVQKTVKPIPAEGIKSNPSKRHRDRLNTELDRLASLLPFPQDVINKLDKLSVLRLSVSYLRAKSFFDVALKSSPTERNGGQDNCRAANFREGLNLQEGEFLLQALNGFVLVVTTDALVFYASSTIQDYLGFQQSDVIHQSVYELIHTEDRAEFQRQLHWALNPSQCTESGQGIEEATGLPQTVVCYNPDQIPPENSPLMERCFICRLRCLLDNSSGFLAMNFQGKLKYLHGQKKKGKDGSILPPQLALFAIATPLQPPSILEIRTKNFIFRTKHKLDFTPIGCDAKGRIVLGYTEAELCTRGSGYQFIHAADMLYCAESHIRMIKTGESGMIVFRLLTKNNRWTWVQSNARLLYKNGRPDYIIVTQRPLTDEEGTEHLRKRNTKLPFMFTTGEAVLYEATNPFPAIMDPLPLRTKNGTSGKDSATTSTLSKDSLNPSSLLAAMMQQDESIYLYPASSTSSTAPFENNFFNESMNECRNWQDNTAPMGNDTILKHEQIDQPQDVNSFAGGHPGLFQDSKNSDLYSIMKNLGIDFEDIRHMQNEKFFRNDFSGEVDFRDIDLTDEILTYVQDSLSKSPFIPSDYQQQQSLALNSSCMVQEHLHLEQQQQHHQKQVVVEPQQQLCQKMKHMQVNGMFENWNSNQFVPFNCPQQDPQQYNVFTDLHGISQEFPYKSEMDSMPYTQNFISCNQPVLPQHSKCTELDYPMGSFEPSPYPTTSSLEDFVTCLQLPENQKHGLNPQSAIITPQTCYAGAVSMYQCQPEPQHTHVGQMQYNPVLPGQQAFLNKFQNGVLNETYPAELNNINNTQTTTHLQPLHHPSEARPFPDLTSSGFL
Outline: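 AZ-AHR human hepatoma cells stably carrying an AhR-responsive luciferase reporter were exposed for 24 h to test compound at up to 50 μM (vehicle DMSO 0.1% v/v). Agonist mode was run without TCDD; antagonist mode with TCDD 5 nM. Lysed cells were read for luciferase. Agonist data are fold over negative control; antagonist data are % of the 5 nM TCDD maximum. Four wells per treatment, three consecutive passages.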

[3] = test system: LS180 cells; assay: MTT test in LS180 cells; format: cell-based, human; conditions: 50 μM, 24 h
Outline: (§1)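 MTT viability was run alongside the reporter assays in AZ-AHR cells and in PXR-transfected LS180 cells. Exposure was 24 h to test compound at up to 50 μM, with vehicle DMSO 0.1% v/v. Results are given as % viability. Four technical replicates per treatment, across three consecutive cell passages.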

[4] = test system: AZ-AHR cells; assay: MTT test in AZ-AHR cells; format: cell-based, human; conditions: 24 h, up to 50 μM
Outline: as §1

[5] = test system: MDR1 mRNA; assay: qRT-PCR of MDR1 in intestinal adenocarcinoma cells; format: cell-based, human; conditions: 24 h; for Induction of MDR1 mRNA: LS174T, LS174T+PXR and LS180+PXR cells; for Induction of MDR1 mRNA in PXR-KO cells: PXR-KO LS174T cells
Outline: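 Four intestinal models were used: LS174T wild-type, a CRISPR-Cas9 PXR-knockout LS174T line, and LS174T and LS180 cells transiently transfected with a human PXR expression vector. Cells were treated 24 h with test compound at 10 μM (DMSO 0.1% v/v), alongside TCDD 10 nM or RIF 10 μM. MDR1 mRNA was measured by qRT-PCR normalized to GAPDH. Three consecutive passages, one well per treatment.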

[6] = test system: CYP3A4 mRNA; assay: qRT-PCR of CYP3A4 in primary human hepatocytes; format: cell-based; conditions: five hepatocyte cultures, 10 μM, 24 h
[7] = biological target: T3, ligand-binding domain of human PXR (Homo sapiens, UniProt O75469); assay: LanthaScreen TR-FRET PXR
T3 sequence (O75469 146-433 limits assumed): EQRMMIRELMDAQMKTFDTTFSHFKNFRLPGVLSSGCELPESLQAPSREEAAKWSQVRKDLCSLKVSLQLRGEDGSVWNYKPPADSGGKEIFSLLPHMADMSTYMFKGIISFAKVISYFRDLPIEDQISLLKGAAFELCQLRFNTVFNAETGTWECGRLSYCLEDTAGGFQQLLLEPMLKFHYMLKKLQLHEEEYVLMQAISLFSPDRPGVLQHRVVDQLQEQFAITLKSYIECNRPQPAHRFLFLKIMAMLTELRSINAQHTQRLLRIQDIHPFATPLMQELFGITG
Outline: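 LanthaScreen TR-FRET competitive binding used the human PXR ligand-binding domain and measured displacement of a fluorescent ligand. The signal was the emission ratio 520 nm/495 nm, plotted against test compound concentration. IC50 came from interpolated sigmoidal 4PL variable-slope curves. Quadruplicate wells; at least four independent experiments. Positive control: SR12813 at 100 μM.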

[8] = test system: CYP3A11 mRNA; assay: CYP3A11 gene expression in tissues of mice expressing the human PXR transgene; format: in vivo, mice expressing the human PXR gene (hPXR)
Outline: (§2)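 Humanized hPXR mice (C57BL/6 background, 6–10 weeks) received 10% DMSO or test compound in 3 or 5 doses of 500 μM each, 12 h apart. Groups had n = 3 (1 male, 2 females). Small intestine, large intestine and liver were assayed by qRT-PCR for CYP3A11 and MDR1a mRNA. Analysis: unpaired multiple t-tests with Holm-Sidak correction, α = 0.05, and a ≥2-fold induction criterion.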

[9] = test system: MDR1a mRNA; assay: MDR1a gene expression in tissues of mice expressing the human PXR transgene; format: in vivo, mice expressing the human PXR gene (hPXR)
Outline: as §2

[10] = biological target: T1, PXR; conditions: ref [21]; cited from earlier work
[11] = test system: CYP3A11 mRNA; conditions: PXR target genes CYP3A11 and MDR1a; depending on the dose schedule; ref [21]; cited from earlier work
[12] = test system: CYP1A1 mRNA; assay: qRT-PCR of CYP1A1 in primary human hepatocytes; format: cell-based; conditions: human hepatocytes from five donors, 10 μM, 24 h
Outline: (§3)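 Long-term monolayer primary human hepatocytes came from five male donors aged 43–89 years. They were treated 24 h with test compound at 10 μM, with vehicle DMSO 0.1% v/v and reference ligands TCDD 10 nM and RIF 10 μM. Total RNA was extracted with TRI Reagent, and mRNA was measured by probe-based qRT-PCR normalized to GAPDH. Statistics: one-way ANOVA, with 2-fold induction as threshold.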

[13] = test system: CYP1A2 mRNA; assay: qRT-PCR of CYP1A2 in primary human hepatocytes; format: cell-based; conditions: human hepatocytes from five donors, 10 μM, 24 h
Outline: as §3

[14] = test system: MDR1 mRNA; assay: qRT-PCR of MDR1 in primary human hepatocytes; format: cell-based; conditions: five hepatocyte cultures, RIF 10 μM, 24 h
[15] = liver, large and small intestine, 3 or 5 doses (500 μM/dose), 12 h interval

Compound	EC50 [1] [nM]	PXR antagonist effect [1]	Inhibition of TCDD-inducible luciferase activity [2]	Cytotoxicity (MTT) [3]	Cytotoxicity in AZ-AHR cells [4]	Induction of MDR1 mRNA [5]	Induction of MDR1 mRNA in PXR-KO cells [5]	IC50 [7] [nM]	AhR agonistic activity [2]	other results
C#CCC(O)(c1ccn2ccnc2c1)c1cc2ccccc2n1S(=O)(=O)c1ccccc1 (stereo not shown) [CVK-021, 1-(imidazo[1,2-a]pyridin-7-yl)-1-(1-(phenylsulfonyl)-1H-indol-2-yl)but-3-yn-1-ol]	~800	Dose-dependent antagonist effects	Dose-dependent inhibition	slightly cytotoxic	cytotoxic effects	Dose-dependent induction	no effects	920		Induction of CYP3A4 mRNA in human hepatocytes [6]: significantly induced CYP3A4 mRNA in all five human hepatocytes cultures; CYP3A11 gene expression ([8]; 3-dose and 5-dose study): not affected; Induction (≥ 2) of mean CYP3A11 mRNA expression [8, 15]: no significant induction; MDR1a gene expression, Figure 7A ([9]; large and small intestines): increased gene expression; MDR1a gene expression, Figure 7B ([9]; liver and large intestine): increased gene expression; Induction (≥ 2) of mean MDR1a mRNA expression [9, 15]: no significant induction
C#CCC(O)(c1ccncc1)c1cc2ccccc2n1S(=O)(=O)c1ccccc1 (stereo not shown) [FKK6, 1-(1-(phenylsulfonyl)-1H-indol-2-yl)-1-(pyridin-4-yl)but-3-yn-1-ol]										PXR versus AhR agonist selectivity [10]: selective PXR agonist; Induction of PXR target genes in mouse intestines or liver [11]: robustly induced
O=C(c1ccn2ccnc2c1)c1cc2ccccc2n1S(=O)(=O)c1ccccc1 [CVK-016, imidazo[1,2-a]pyridin-7-yl(1-(phenylsulfonyl)-1H-indol-2-yl)methanone]	~800	Dose-dependent antagonist effects	Dose-dependent inhibition	slightly cytotoxic	cytotoxic effects	Dose-dependent induction	no effects			Induction of hepatic CYP1A1 mRNA [12]: significantly induced; Induction of hepatic CYP1A2 mRNA [13]: significantly induced
CO[C@H]1/C=C/O[C@@]2(C)Oc3c(C)c(O)c4c(O)c(c(/C=N/N5CCN(C)CC5)c(O)c4c3C2=O)NC(=O)/C(C)=C\C=C\[C@H](C)[C@H](O)[C@@H](C)[C@@H](O)[C@@H](C)[C@H](OC(C)=O)[C@@H]1C [rifampicin]										Induction of MDR1 mRNA in human hepatocytes [14]: induction only by rifampicin and only in three hepatocytes cultures
C#CCC(O)(c1ccncc1)c1cc2ccccc2[nH]1 (stereo not shown) [CVK-003, 1-(1H-indol-2-yl)-1-(pyridin-4-yl)but-3-yn-1-ol]	7500							8590	strong	
O=S(=O)(c1ccccc1)n1c(C(O)c2ccn3ccnc3c2)cc2ccccc21 (stereo not shown) [CVK-017, imidazo[1,2-a]pyridin-7-yl(1-(phenylsulfonyl)-1H-indol-2-yl)methanol]	~800	Dose-dependent antagonist effects	Dose-dependent inhibition	slightly cytotoxic	cytotoxic effects	Dose-dependent induction	no effects		moderate	
